Experimental data: ChEMBL document CHEMBL1145938, “Synthesis and structure-activity relationship of aminobenzophenones. A novel class of p38 MAP kinase inhibitors with high antiinflammatory activity” (J Med Chem, 2003)

Tests used:
[1] = target: T1, Myeloperoxidase (Mus musculus) (UniProt P11247); experiment: Inhibition of myeloperoxidase (MPO) activity induced by oxazolone in murine allergic contact dermatitis model at 0.001 mg/ear at 24 hr (in vivo); format: organism-based
T1 sequence (whole entry): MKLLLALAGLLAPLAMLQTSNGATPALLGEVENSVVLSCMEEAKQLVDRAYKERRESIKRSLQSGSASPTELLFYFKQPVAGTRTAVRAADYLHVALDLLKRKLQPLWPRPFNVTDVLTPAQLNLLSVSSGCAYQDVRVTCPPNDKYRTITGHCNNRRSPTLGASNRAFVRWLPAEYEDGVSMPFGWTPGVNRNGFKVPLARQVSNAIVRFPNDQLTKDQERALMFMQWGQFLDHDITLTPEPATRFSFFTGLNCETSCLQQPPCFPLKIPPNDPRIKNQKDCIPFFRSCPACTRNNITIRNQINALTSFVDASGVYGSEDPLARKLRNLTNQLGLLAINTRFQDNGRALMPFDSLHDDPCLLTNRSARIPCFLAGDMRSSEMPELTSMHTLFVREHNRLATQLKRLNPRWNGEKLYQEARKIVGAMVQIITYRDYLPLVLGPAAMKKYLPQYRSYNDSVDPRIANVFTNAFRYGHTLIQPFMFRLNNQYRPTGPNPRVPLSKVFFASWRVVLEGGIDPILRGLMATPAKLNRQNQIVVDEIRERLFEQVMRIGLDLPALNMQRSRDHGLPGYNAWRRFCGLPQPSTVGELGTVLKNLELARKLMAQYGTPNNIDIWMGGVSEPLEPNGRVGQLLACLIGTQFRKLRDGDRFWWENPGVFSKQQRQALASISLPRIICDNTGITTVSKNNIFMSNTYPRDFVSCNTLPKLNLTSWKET

Mus musculus [2] = experiment: Inhibition of ear swelling induced by oxazolone in murine allergic contact dermatitis model at 0.001 mg/ear at 24 hr (in vivo); format: functional
Outline: (§1)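 Groups of six female inbred BALB/cABOM mice (18–21 g) were sensitized with oxazolone on the clipped abdomen 7 days before right-ear challenge. Compound in acetone (20 μL) or vehicle was applied once, 30 min after challenge. Ear swelling (right minus left ear thickness) was read at 24, 48 and 72 h. Values are mean % inhibition ± SEM of four or five experiments.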

Mus musculus [3] = experiment: Inhibition of ear swelling induced by oxazolone in murine allergic contact dermatitis model at 0.001 mg/ear at 72 hr (in vivo); format: functional; outline: as §1
Mus musculus [4] = experiment: Inhibition of ear swelling induced by oxazolone in murine allergic contact dermatitis model at 0.5 mg/ear at 48 hr (in vivo)
[5] = target: T2, Mitogen-activated protein kinase 12 (Homo sapiens) (UniProt P53778); experiment: Inhibition of Mitogen-activated protein kinase p38 gamma at 1 uM
T2 sequence (whole entry): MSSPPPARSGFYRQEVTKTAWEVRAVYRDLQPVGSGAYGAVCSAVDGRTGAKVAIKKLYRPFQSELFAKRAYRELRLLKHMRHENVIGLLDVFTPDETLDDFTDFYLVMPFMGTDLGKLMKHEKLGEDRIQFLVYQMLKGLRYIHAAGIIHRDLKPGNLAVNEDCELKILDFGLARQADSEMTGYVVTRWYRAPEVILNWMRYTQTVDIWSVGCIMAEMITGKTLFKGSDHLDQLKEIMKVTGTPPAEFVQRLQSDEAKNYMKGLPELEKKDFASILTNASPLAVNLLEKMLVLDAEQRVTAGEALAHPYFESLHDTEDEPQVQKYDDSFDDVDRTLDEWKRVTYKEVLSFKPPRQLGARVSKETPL
Outline: (§2)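 FLAG-tagged p38 isoform cDNA (β2, γ or δ) transfected into COS-1 cells; kinase activity of the expressed isoform measured with compound at 1 μM.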

Homo sapiens [6] = organism: Homo sapiens; experiment: In vitro inhibition of gamma-interferon release by human […]; format: functional
Outline: (§3)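 Human PBMC were isolated from buffy coats and diluted 1:1 in saline. Cells were held at 5×10^5 cells/mL in RPMI1640 with 2 mM glutamine and penicillin/streptomycin, then preincubated 30 min with compound. IL-12: 2% FCS, IFN-γ 95 ng/mL for 18 h, then LPS for 24 h. IL-2 and IFN-γ: 10% FCS, phytohemagglutinin for 48 h. Supernatant cytokine measured by sandwich ELISA.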

[7] = target: T3, Mitogen-activated protein kinase 13 (Homo sapiens) (UniProt O15264); experiment: Inhibition of Mitogen-activated protein kinase p38 delta at 1 uM; outline: as §2
T3 sequence (whole entry): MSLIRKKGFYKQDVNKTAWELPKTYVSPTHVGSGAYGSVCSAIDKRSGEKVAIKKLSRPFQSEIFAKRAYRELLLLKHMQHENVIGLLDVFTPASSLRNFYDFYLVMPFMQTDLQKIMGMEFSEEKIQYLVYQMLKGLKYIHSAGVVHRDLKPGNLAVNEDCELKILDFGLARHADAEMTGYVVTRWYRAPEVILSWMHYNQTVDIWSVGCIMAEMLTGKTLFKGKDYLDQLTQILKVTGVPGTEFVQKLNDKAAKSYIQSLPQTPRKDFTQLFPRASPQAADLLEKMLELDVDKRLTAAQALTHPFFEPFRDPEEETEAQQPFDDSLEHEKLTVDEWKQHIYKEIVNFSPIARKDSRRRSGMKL

MAP kinase p38 [8] = target: T4, MAP kinase p38 (Homo sapiens, UniProt O15264+Q15759+Q16539+P53778); experiment: In vitro inhibition of cytokine IL-6 release by human […]; format: functional
Outline: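 PBMC isolated from buffy coats, 5×10^5 cells/mL in RPMI1640 plus 2% FCS, glutamine and antibiotics. Compound added 30 min before LPS; culture 6 h. Supernatant IL-6 or IL-8 quantified by ELISA kits.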

[9] = target: T5, Mitogen-activated protein kinase 14 (Homo sapiens, UniProt Q16539); experiment: Inhibition of Mitogen-activated protein kinase p38 alpha at 1 uM
Outline: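 FLAG-tagged p38α cDNA was transfected into COS-1 cells. Kinase activity of the expressed isoform was measured with compound at 1 μM.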

Mus musculus [10] = organism: Mus musculus; experiment: Inhibition of ear swelling induced by oxazolone induced murine allergic contact dermatitis model at 0.5 mg/ear at 48 hr; format: functional; outline: as §1
Mus musculus [11] = experiment: Inhibition of ear weight induced by 12-O-tetradecanoylphorbol-13-acetate (TPA) in murine chronic irritative contact dermatitis model at 0.5 mg/ear (in vivo); format: functional
Outline: (§4)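 Murine TPA-induced chronic irritative ear dermatitis, with compound given topically per ear. Ear swelling and ear weight were determined 5 h after the last application. Values are mean % inhibition ± SEM of three to five experiments.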

MAP kinase p38 [12] = target: T4, MAP kinase p38; experiment: In vitro inhibition of cytokine IL-10 release by human […]; format: functional
Outline: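 Buffy-coat PBMC at 5×10^5 cells/mL in RPMI1640 with 10% FCS, glutamine, antibiotics; 30 min compound preincubation, then phytohemagglutinin stimulation and 48 h incubation.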

Mus musculus [13] = organism: Mus musculus; experiment: Inhibition of ear swelling in oxazolone-induced murine allergic contact dermatitis at 0.5 mg/ear at 24 hr; format: functional; outline: as §1
[14] = target: Mitogen-activated protein kinase 11 (Homo sapiens) (UniProt Q15759); experiment: Inhibition of Mitogen-activated protein kinase p38 beta at 1 uM; outline: as §2
[15] = target: Mitogen-activated protein kinase 8 (Homo sapiens) (UniProt P45983); experiment: Inhibition of c-Jun N-terminal kinase 1 at 10 uM
Outline: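 JNK1 activity from UV-stimulated MCF-7 cells, measured with a JNK1 kinase kit in presence of compound.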

Mus musculus [16] = organism: Mus musculus; experiment: Inhibition of ear swelling induced by oxazolone induced murine allergic contact dermatitis model at 0.5 mg/ear at 72 hr; format: functional; outline: as §1
[17] = target: T1, Myeloperoxidase (Mus musculus); experiment: Inhibition of myeloperoxidase (MPO) activity induced by oxazolone in murine allergic contact dermatitis model at 0.5 mg/ear at 72 hr (in vivo)
MAP kinase p38 [18] = target: T4, MAP kinase p38; experiment: In vitro inhibition of IL1-beta release from LPS stimulated human peripheral blood mononuclear cells.; format: functional
Outline: (§5)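 Human PBMC from buffy coats (Lymphoprep), 5×10^5 cells/mL in RPMI1640 with 2% FCS, glutamine, penicillin/streptomycin; 30 min preincubation with compound, then LPS stimulation, 18 h at 37 °C, 5% CO2.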

Homo sapiens [19] = organism: Homo sapiens; experiment: In vitro inhibition of cytokine IL-12 release by human […]; format: functional; outline: as §3
Homo sapiens [20] = organism: Homo sapiens; experiment: In vitro inhibition of cytokine IL-2 release by human […]; format: functional; outline: as §3
[21] = target: Mitogen-activated protein kinase; ERK1/ERK2 (Homo sapiens) (UniProt P27361+P28482); experiment: Inhibition of Mitogen-activated protein kinase 3/Mitogen-activated protein kinase 1 (ERK) at 10 uM; format: protein assay
Outline: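 MCF-7 cells stimulated with EGF; ERK1/2 activity measured with a modified cell-signalling ERK1/2 kinase kit in presence of compound.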

[22] = target: T1, Myeloperoxidase (Mus musculus); experiment: Inhibition of myeloperoxidase (MPO) activity induced by TPA in murine chronic irritative contact dermatitis model at 0.5 mg/ear (in vivo); format: organism-based
[23] = target: T5, Mitogen-activated protein kinase 14; experiment: In vitro inhibitory activity determined against human mitogen-activated protein kinase p38 alpha
Mus musculus [24] = experiment: Inhibition of ear swelling induced by 12-O-tetradecanoylphorbol-13-acetate (TPA) in murine chronic irritative contact dermatitis model at 0.5 mg/ear (in vivo); format: functional; outline: as §4
MAP kinase p38 [25] = target: T4, MAP kinase p38; experiment: In vitro inhibition of TNF-alpha release from LPS stimulated human peripheral blood mononuclear cells.; format: functional; outline: as §5
MAP kinase p38 [26] = target: T4, MAP kinase p38; experiment: In vitro inhibition of cytokine IL-8 release by human peripheral blood mononuclear cells
Mus musculus [27] = experiment: Inhibition of ear swelling in oxazolone induced murine allergic contact dermatitis model at 0.5 mg/ear at 72 hr (in vivo); format: functional; outline: as §1
Mus musculus [28] = experiment: Inhibition of ear swelling in oxazolone-induced murine allergic contact dermatitis at 0.5 mg/ear at 24 hr (in vivo); format: functional; outline: as §1
Mus musculus [29] = experiment: Inhibition of ear swelling in oxazolone induced murine allergic contact dermatitis model at 0.5 mg/ear at 48 hr (in vivo); format: functional; outline: as §1
Mus musculus [30] = experiment: Inhibition of ear weight induced by 12-O-tetradecanoylphorbol-13-acetate (TPA) in murine chronic irritative contact dermatitis model at 0.001 mg/ear (in vivo); format: functional; outline: as §4
[31] = target: T1, Myeloperoxidase (Mus musculus); experiment: Inhibition of myeloperoxidase (MPO) activity induced by TPA in murine chronic irritative contact dermatitis model at 0.001 mg/ear (in vivo); format: organism-based
Mus musculus [32] = experiment: Inhibition of ear swelling induced by 12-O-tetradecanoylphorbol-13-acetate (TPA) in murine chronic irritative contact dermatitis model at 0.001 mg/ear (in vivo); format: functional; outline: as §4

T5 sequence (Q16539 whole entry, canonical isoform): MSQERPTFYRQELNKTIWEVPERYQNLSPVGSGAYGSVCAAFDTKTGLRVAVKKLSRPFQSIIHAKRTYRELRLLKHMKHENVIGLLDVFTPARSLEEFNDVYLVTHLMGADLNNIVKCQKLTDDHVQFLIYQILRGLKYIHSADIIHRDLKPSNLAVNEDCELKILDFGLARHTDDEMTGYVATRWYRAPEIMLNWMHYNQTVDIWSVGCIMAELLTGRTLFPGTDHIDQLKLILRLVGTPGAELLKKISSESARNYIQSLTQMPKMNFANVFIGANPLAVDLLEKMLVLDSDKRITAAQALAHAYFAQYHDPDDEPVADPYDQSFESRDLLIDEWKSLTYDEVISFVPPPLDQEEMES
Sequence of Mitogen-activated protein kinase; ERK1/ERK2 (Homo sapiens) (P27361 whole entry, looked up): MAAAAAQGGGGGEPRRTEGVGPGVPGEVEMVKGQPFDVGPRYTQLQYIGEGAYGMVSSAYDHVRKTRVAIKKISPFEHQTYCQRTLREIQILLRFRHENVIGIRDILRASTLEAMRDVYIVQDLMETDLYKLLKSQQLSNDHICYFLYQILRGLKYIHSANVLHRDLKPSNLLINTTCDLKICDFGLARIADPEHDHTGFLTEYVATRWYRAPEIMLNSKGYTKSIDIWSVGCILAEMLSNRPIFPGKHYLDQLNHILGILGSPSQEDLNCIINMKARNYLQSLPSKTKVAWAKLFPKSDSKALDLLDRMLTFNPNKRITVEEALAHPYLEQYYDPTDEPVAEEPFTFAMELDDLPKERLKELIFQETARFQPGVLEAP
Sequence of Mitogen-activated protein kinase; ERK1/ERK2 (Homo sapiens) (P28482 whole entry, looked up): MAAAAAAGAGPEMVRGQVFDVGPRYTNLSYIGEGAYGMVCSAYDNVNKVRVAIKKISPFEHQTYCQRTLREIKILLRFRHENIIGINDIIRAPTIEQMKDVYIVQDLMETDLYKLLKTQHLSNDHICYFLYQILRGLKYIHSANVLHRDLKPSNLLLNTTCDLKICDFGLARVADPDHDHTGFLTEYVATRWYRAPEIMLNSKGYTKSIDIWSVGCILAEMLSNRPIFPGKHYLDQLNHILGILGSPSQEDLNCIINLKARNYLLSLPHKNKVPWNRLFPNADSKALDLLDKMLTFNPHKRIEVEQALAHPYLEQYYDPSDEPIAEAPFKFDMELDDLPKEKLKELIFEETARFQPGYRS
Sequence of Mitogen-activated protein kinase 11 (Homo sapiens) (Q15759 whole entry): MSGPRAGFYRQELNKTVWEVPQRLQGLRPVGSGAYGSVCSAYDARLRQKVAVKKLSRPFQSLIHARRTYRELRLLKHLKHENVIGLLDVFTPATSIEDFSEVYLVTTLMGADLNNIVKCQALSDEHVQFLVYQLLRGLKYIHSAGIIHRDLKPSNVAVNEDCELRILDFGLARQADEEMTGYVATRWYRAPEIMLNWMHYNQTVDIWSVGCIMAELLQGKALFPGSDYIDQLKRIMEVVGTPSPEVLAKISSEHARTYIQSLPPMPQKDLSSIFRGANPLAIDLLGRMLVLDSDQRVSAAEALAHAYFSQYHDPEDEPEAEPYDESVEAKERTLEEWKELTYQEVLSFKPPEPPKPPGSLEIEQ
Sequence of Mitogen-activated protein kinase 8 (Homo sapiens) (P45983 whole entry): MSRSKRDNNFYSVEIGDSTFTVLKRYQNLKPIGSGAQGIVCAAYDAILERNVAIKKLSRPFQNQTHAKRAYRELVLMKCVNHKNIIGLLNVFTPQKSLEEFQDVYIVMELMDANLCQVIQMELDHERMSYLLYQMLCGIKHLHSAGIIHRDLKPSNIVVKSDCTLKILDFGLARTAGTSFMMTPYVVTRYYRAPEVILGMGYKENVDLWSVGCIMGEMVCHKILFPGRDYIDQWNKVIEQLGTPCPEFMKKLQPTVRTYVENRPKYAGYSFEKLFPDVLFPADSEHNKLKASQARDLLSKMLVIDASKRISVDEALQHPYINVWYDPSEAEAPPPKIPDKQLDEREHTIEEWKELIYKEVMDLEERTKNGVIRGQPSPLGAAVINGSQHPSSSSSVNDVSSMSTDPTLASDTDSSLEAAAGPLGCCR

Compound | inhibition [5] [%] | IC50 (Homo sapiens [6]) [nM] | inhibition [7] [%] | IC50 (MAP kinase p38 [8]) [nM] | inhibition [9] [%] | Inhibition (Mus musculus [11]) [%] | IC50 (MAP kinase p38 [12]) [nM] | inhibition [14] [%] | inhibition [17] [%] | IC50 (MAP kinase p38 [18]) [nM] | IC50 (Homo sapiens [19]) [nM] | IC50 (Homo sapiens [20]) [nM] | inhibition [21] [%] | inhibition [22] [%] | IC50 [23] [nM] | Inhibition (Mus musculus [24]) [%] | IC50 (MAP kinase p38 [25]) [nM] | IC50 (MAP kinase p38 [26]) [nM] | other results
CCCCO[C@]1(C(=O)CO)CCC2C3CCC4=CC(=O)CCC4(C)C3C(O)CC21C (stereo not given in full) | – | – | – | – | – | – | – | – | – | – | – | – | – | – | – | – | – | – | inhibition [1]: 41%; Inhibition (Mus musculus [2]): 43%; Inhibition (Mus musculus [3]): 55%; Inhibition (Mus musculus [4]): 55%
Cc1ccccc1C(=O)c1ccc(Nc2ccc(Br)cc2N)cc1Cl | 0 | > 1000 | 0 | 17 | 82 | 34 | 74 | 93 | 56 | 30 | > 1000 | > 1000 | 0 | 79 | 39 | 27 | 5 | 4 | Inhibition (Mus musculus [10]): 38%; Inhibition (Mus musculus [13]): 35%; inhibition [15]: 0%; Inhibition (Mus musculus [16]): 46%
Cc1ccccc1C(=O)c1ccc(Nc2ccccc2N)cc1Cl | 0 | > 1000 | 8 | 18 | 88 | 27 | 12 | 93 | 56 | 14 | > 1000 | > 1000 | 20 | 73 | 10 | 37 | 6 | 6 | Inhibition (Mus musculus [27]): 46%; Inhibition (Mus musculus [28]): 43%; Inhibition (Mus musculus [29]): 46%
CCCCC(=O)O[C@]1(C(=O)CO)[C@@H](C)C[C@H]2[C@@H]3CCC4=CC(=O)C=C[C@]4(C)[C@@]3(F)[C@@H](O)C[C@@]21C [BETAMETHASONE VALERATE] | – | – | – | – | – | – | – | – | – | – | – | – | – | – | – | – | – | – | Inhibition (Mus musculus [30]): 38%; inhibition [31]: 67%; Inhibition (Mus musculus [32]): 41%
